High-throughput results deposited in PubChem BioAssay by Sanford-Burnham Center for Chemical Genomics.
Diaph inh CS: diaphorase inhibition or chemical oxidation counter-screen | diaphorase resazurin-to-resorufin fluorescence, NADH, 16 min; bacterial (C. kluyveri) enzyme, not human | AID 1217 | inhibition, % at 20 µM | 190,000 tested, 0.69% active;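 active = primary screen inhibition at 20 µM above a set limit, cut at about 50% in these data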;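 also: plate controls were DMSO with full reaction for no effect and wells lacking NADH for full effect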
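Assay system: diaphorase enzyme from Clostridium kluyveri; Input: enzyme working solution with 0.14 U/mL diaphorase; Timing: 16 min at room temperature; Technique: resorufin fluorescence, excitation 544 nm, emission 590 nm; Benchmarks: positive control minus NADH, DMSO neutral control.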
G6PDH counter: L. mesenteroides G6PDH inhibition counter-screen; Purified L. mesenteroides G6PDH, diaphorase/resazurin coupled fluorescence, 45 min; 200,000 tested, 0.12% active; inhibition, % at 5 µM; AID 1020; in the data active = inhibition above about 50%
HKDC1 inhibitor: HKDC1 (human) hexokinase inhibition. 340,000 tested, 0.16% active. AID 493160. inhibition, % at 20 µM. Q2TB90. recombinant HKDC1, G6PDH/diaphorase resazurin coupled fluorescence;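 active = inhibition above about 35% when tested at 20 µM, limit read from the data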;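 also: plate controls were DMSO wells with enzyme for no effect and DMSO wells lacking enzyme for full effect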
Target sequence (Q2TB90 whole entry, looked up): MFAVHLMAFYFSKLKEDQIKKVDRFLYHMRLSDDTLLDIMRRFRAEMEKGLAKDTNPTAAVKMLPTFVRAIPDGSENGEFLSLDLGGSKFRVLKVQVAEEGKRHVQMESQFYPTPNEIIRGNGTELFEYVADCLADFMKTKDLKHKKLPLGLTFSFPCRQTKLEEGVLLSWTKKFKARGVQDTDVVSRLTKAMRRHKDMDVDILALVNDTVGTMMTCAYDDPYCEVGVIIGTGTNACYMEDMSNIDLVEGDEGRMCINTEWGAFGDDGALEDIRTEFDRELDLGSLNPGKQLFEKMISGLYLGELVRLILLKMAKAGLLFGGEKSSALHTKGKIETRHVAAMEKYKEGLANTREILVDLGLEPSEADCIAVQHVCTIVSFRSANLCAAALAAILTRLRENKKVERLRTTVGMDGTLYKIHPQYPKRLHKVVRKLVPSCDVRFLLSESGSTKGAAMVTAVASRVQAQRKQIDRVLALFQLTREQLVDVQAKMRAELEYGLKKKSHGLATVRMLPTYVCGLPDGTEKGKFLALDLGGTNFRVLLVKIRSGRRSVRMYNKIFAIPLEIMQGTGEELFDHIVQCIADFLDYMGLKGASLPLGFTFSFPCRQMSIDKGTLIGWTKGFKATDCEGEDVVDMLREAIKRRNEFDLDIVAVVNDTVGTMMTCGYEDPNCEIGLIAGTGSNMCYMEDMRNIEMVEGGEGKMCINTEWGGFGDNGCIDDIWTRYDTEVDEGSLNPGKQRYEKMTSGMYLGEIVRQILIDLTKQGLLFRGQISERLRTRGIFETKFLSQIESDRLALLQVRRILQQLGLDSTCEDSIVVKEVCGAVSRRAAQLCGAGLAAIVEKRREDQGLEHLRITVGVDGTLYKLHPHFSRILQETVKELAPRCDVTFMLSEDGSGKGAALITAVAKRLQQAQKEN
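Test system: HK5 enzyme. Quantity: 5 µg/mL HK5 final. Reagent: glucose and ATP substrates. Schedule: 90 min reaction incubation at room temperature, dark. Technique: resazurin-to-resorufin fluorescence via G6PDH and diaphorase coupling, 525/613 nm. Control set: DMSO wells with and without enzyme mix.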
Diaph act CS: counter-screen for diaphorase-based assays: diaphorase activators and chemical reducers; Diaphorase/resazurin coupled assay, resorufin fluorescence, 16 min; hits give high values; 1 = vehicle wells, 0 = NADH-free wells; 190,000 tested, 0.005% active; activation factor at 20 µM; AID 1229;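 active = diaphorase activity raised at least twofold by the compound at 20 µM; inactive = activation factor below 2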
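System – purified diaphorase enzyme from Clostridium kluyveri · Input – enzyme 0.07 U/mL final · Also added – final NADH 0.114 mM, resazurin 0.1 mM · Measured by – fluorescence of resorufin, 544 nm excitation, 590 nm emission · Timing – 16 min enzyme reaction, ambient temperature · Measure – resorufin increase flagging diaphorase activators or reducers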
PfGluPho inh: PfG6PD (Plasmodium falciparum) enzyme inhibition. PfGluPho enzyme, NADPH resazurin-diaphorase fluorescence. inhibition, % at 20 µM. 350,000 tested, 0.78% active;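 active = inhibition reaching at least a set limit at 20 µM in the primary screen, cut at about 59% in these data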;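 also: 0% = DMSO wells with substrate and 100% = DMSO wells lacking glucose-6-phosphate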
An asterisk follows results filed as active; . = no result shown. Hits are enriched below; roughly 1.2% of the tested compounds scored in any of these assays.

SMILES	Diaph inh CS	G6PDH counter	HKDC1 inhibitor	Diaph act CS	PfGluPho inh
Cc1cc(C)nc(SCc2cnc(C)nc2N)n1	0	2	-4	1	-20
CC(C)c1ccc(C2CC(=O)N3CN(C)CSC3=C2C#N)cc1 (stereo unspecified)	36	19	27	0.6	86*
O=C(NCCCO)Nc1ccc2nc(-c3ccco3)c(-c3ccco3)nc2c1	60*	29	.	0.4	.
CN(Cc1cc([N+](=O)[O-])c2cccnc2c1O)C1CCCCC1	22	20	.	0.8	.
COc1ccc2[nH]c(=O)c(CNc3ccccc3OC)cc2c1	.	.	21	.	69*
CCN(CC(=O)Nc1c(F)cccc1F)C(=O)c1ccc2ccccc2n1	.	.	-9	.	-5
O=C(Nc1ccc(Cl)cc1Cl)c1cccc(N2C(=O)C=CC2=O)c1	.	.	-7	.	113*
O=c1[nH]c(Nc2ccccc2)cc2ccccc12	10	55*	13	0.9	5
CCCCC1OC2(C)OC(=N)C1(C#N)C(C#N)(C#N)C2c1ccccc1 (stereo unspecified)	58*	-21	10	0.4	-9
Cc1ccccc1CC(=O)Nc1cccc(S(=O)(=O)N2CCCC2)c1	.	.	-1	.	14
Cc1ccc(S(=O)(=O)N2CCOCC2)cc1NC(=O)CSc1nnc2cc(C)c3ccccc3n12	54*	10	20	0.5	9
COc1ccc(NC(=O)CN2CCN(CC(=O)Nc3ccccc3OC)CC2)c(OC)c1	.	.	-1	.	-5
Oc1ccccc1/C=N/Nc1ncc(Br)cn1	14	58*	10	0.9	-9
CC(C)n1c(SCC(=O)N2c3ccccc3Sc3ccccc32)nc2c1c(=O)n(C)c(=O)n2C	76*	6	1	0.2	0
Oc1ccc(/C=N/Nc2cc(N3CCCC3)nc(N3CCCC3)n2)cc1	24	52*	7	0.8	4
Cc1ccc2[nH]c(=O)c3cc(C(=O)N(C)c4ccccc4C)sc3c2c1	.	.	-4	.	5
CC(=O)n1cc([C@H]2C=C(C(=O)N3CCN(Cc4ccc5c(c4)OCO5)CC3)O[C@@H](OCCCCO)C2)c2ccccc21	56*	18	3	0.4	-8
CCN1/C(=C/c2ccc3cc(C)ccc3[n+]2C)Sc2ccc3sccc3c21	.	-1	11	.	65*
C[C@@H]1CN([C@@H](C)CO)C(=O)c2cc(NC(=O)CCC(F)(F)F)ccc2O[C@H]1CN(C)S(=O)(=O)c1ccc(Cl)cc1	.	.	5	.	11
CCCCOc1ccc2c(c1)/C(=C(\C(Cl)=C(Cl)Cl)[N+](=O)[O-])N2	50*	0	-9	0.5	10
COc1ccc(-c2cn3c(C)c(C(=O)Nc4cccc(C)n4)sc3n2)cc1	1	-1	-15	1	62*
CCn1c2ccccc2c2nnc(SCc3ccccc3)nc21	28	-45	4	0.7	30
COc1ccc(/C=N/OCC(=O)N2CCCC2)c(OC)c1	11	4	-6	0.9	7
C#CCN(C[C@@H]1[C@@H](OC(=O)NCc2ccccc2F)[C@@H](OC(=O)NCc2ccccc2F)Cn2c(=O)ccc(=O)n21)S(=O)(=O)c1ccc(C)cc1	.	.	.	.	3
COC(=O)Nc1cccn(Cc2c(Cl)cccc2Cl)c1=O	51*	12	5	0.5	-13
SMILES	Diaph inh CS	G6PDH counter	HKDC1 inhibitor	Diaph act CS	PfGluPho inh
Cc1ccc(-c2nnc3ccc(SCC(=O)N4CCCc5ccccc54)nn23)cc1	50*	-7	1	0.5	-7
C#CCOCCOCCOCCNc1nc(N2CCN(C(=O)C(Cc3cc4ccccc4[nH]3)n3cc(C(N)C(C)CC)nn3)CC2)nc(N2CCN(C(=O)C(Cc3cc4ccccc4[nH]3)n3cc(C(N)C(C)CC)nn3)CC2)n1 (stereo unspecified)	-22	14	28	1.2	61*
O=C(O)c1cc(C(=O)O)cc(-c2ccc(/C=c3/sc4nc5ccccc5n4c3=O)o2)c1	98*	-1	24	0	35
S=C(Nc1cccnc1)Nc1cccc2cnccc12	62*	41	9	0.4	28
CCOc1ccc(C(=O)NC(=S)N(Cc2ccccc2)Cc2ccccc2)cc1	15	-3	-31	0.8	-24
CCOC(=O)c1c(C)nc2c(c1-c1cc(OC)ccc1OC)C(=O)c1ccccc1-2	23	-8	0	0.8	-6
CCCC(Oc1ccc(Br)cc1)c1nc2c3cc(OC)c(OC)cc3nc(=S)n2[nH]1 (stereo unspecified)	29	1	-27	0.7	13
O=c1[nH]cc(I)cc1I	.	.	5	.	-17
O=C1N=NC(=O)N1c1ccccc1	.	.	-1	.	4
CCCCN(CC)C(=O)CSc1nc2c(sc(=S)n2-c2ccc(OCC)cc2)c(=O)[nH]1	72*	3	-3	0.3	-20
CN(C)c1nc(N)c2ncc(=S)[nH]c2n1	52*	15	10	0.5	26
COc1ccc(-c2ccc(CN3C(CC(C)C)C(=O)N(Cc4cn(CCC5OCCCO5)nn4)CCS3(=O)=O)cc2)cc1OC (stereo unspecified)	.	.	.	.	20
Cc1ccc(OCC(=O)N/N=C/c2cn(C)c3ccccc23)cc1	.	.	-3	.	7
Cc1ccc2nc(SCC(=O)Nc3ccc4[nH]c(=O)[nH]c4c3)[nH]c2c1	.	.	23	.	46
CCC1=NN2C(=N)/C(=C/c3c(C)nn(-c4ccccc4)c3Cl)C(=O)N=C2S1	6	-5	-1	0.9	-20
Cc1cc(=O)oc2c(CN(C)Cc3ccccc3)c(O)ccc12	10	0	-4	0.9	2
CC1(C(=O)O)CCC(C(=O)NNC(=O)c2ccccc2Cl)C1(C)C (stereo unspecified)	.	.	3	.	7
CSc1ccc(/C=N/NC(=O)c2ccccc2Cl)cc1	58*	0	1	0.4	0
O=C(Nc1ccc(N2CCOCC2)cc1)Nc1ccc2nc(-c3ccco3)c(-c3ccco3)nc2c1	21	12	18	0.8	-7
Cc1ccc(C(c2nnnn2Cc2ccccc2)N2CCN(Cc3ccccc3)CC2)cc1 (stereo unspecified)	79*	8	3	0.2	19
COc1ccc(NS(=O)(=O)c2cc(NC(=O)C3CC3)ccc2N2CCCCC2)cc1	18	2	-4	0.8	9
CCCCCCCCCCCCCCCCn1cc[n+](CC(C)=O)c1	-201	4	4	3*	6
C=CCN(C(=O)CNC(=O)c1cccs1)C(C(=O)NC(C)(C)C)c1ccccc1 (stereo unspecified)	-7	8	-1	1.1	-21
O=C1c2cccc3c(N4CCCCC4)ccc(c23)C(=O)N1c1ccccc1O	61*	9	0	0.4	-1
O=S1(=O)[C@H]2C[C@H](CO)O[C@@]2(CO)CN1Cc1ccc(-c2cccc(Cl)c2)cc1	.	.	-1	.	2
O=c1/c(=C/c2ccccn2)sc2nc3ccccc3n12	15	-7	-1	0.8	14
COc1ccc(/C=N\NC(=S)SCN2C(=O)C3CCC(C)(C2=O)C3(C)C)cc1 (stereo unspecified)	.	.	-17	.	12
